Columns and labels:
[1] = biological target: cGMP-specific 3',5'-cyclic phosphodiesterase (Homo sapiens, UniProt O76074); test: Inhibition of human platelet PDE5 by [3H]cGMP scintillation proximity assay
[2] = Inhibition of bovine PDE6 by [3H]cGMP scintillation proximity assay; set-up: species or system Bos taurus
[3] = Inhibition of bovine PDE1 by [3H]cGMP scintillation proximity assay; set-up: species or system Bos taurus
[4] = biological target: Phosphodiesterase 3 (Homo sapiens, UniProt Q14432+Q13370); test: Inhibition of human platelet PDE3 by [3H]cGMP scintillation proximity assay
[5] = Permeability from apical to basolateral side of Caco-2 cell membrane; assay type: ADME, cell-based; conditions: human
[6] = Oral bioavailability in dog at 2.5 mg/kg; assay type: ADME, organism-based, Canis lupus familiaris; conditions: in vivo
Method in brief: (§1)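 Dog pharmacokinetics: clearance, half-life and Vss came from IV dosing. Bioavailability came from oral dosing at 2.5 mg/kg. Values are means ± SEM.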

[7] = biological target: T1, Adenosine receptor A1 (Homo sapiens, UniProt P30542); test: Inhibition of adenosine A1 receptor
T1 sequence (P30542 whole entry): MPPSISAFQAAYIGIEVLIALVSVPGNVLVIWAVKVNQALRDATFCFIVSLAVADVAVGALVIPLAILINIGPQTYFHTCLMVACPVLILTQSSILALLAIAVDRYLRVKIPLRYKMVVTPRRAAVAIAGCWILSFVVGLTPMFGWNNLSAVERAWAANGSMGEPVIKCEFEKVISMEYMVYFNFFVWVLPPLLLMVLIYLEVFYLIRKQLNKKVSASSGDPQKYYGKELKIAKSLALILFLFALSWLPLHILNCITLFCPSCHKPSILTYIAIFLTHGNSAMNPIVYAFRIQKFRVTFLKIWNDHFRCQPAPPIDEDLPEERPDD
Method in brief: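 Binding was profiled in a contract Spectrum Screen panel of 111 receptors. Adenosine A1 activity was reported as Ki.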

[8] = Inhibition of adenosine transporter; set-up: species or system Homo sapiens
[9] = Intrinsic clearance in rat microsomes; assay type: ADME, Microsome
[10] = Intrinsic clearance in human microsomes; assay type: ADME, Microsome
[11] = Intrinsic clearance in dog microsomes; assay type: ADME, Canis lupus familiaris, Liver, Microsome
[12] = Half life in rat at 0.8 mg/kg, iv; assay type: ADME, organism-based; set-up: dose 0.8 mg/kg, route intravenous; conditions: in vivo
Method in brief: (§2)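 Rat pharmacokinetics: IV bolus at 0.8 mg/kg gave clearance, half-life and Vss. […] Values are means ± SEM.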

[13] = Clearance in rat at 0.8 mg/kg, iv; assay type: ADME, organism-based; set-up: dose 0.8 mg/kg, route intravenous; conditions: in vivo; method in brief: as §2
[14] = Volume of distribution at steady state in rat; assay type: ADME, organism-based; conditions: in vivo, read-out: Vdss; method in brief: as §2
[15] = Bioavailability in rat at 3.3 mg/kg, intraduodenally; assay type: ADME, organism-based; conditions: in vivo; method in brief: as §2
[16] = Half life in dog at 0.2 mg/kg, iv; assay type: ADME, organism-based, Canis lupus familiaris; set-up: dose 0.2 mg/kg, route intravenous; conditions: in vivo; method in brief: as §1
[17] = Clearance in iv dosed dog; assay type: ADME, organism-based, Canis lupus familiaris; conditions: in vivo; method in brief: as §1
[18] = Volume of distribution at steady state in dog; assay type: ADME, organism-based, Canis lupus familiaris; conditions: in vivo, read-out: Vdss; method in brief: as §1
[19] = biological target: 3',5'-cyclic-AMP phosphodiesterase 4B (Homo sapiens, UniProt Q07343); test: Inhibition of human recombinant PDE4B by […] scintillation proximity assay
[20] = biological target: 3',5'-cyclic-AMP phosphodiesterase 4D (Homo sapiens, UniProt Q08499); test: Inhibition of human recombinant PDE4D by […] scintillation proximity assay
[21] = biological target: High affinity 3',5'-cyclic-AMP phosphodiesterase 7A (Homo sapiens, UniProt Q13946); test: Inhibition of human recombinant PDE7A by […] scintillation proximity assay
[22] = biological target: cGMP-dependent 3',5'-cyclic phosphodiesterase (Homo sapiens, UniProt O00408); test: Inhibition of human platelet PDE2 by [3H]cGMP scintillation proximity assay
cGMP-dependent 3',5'-cyclic phosphodiesterase, sequence (O00408 whole entry): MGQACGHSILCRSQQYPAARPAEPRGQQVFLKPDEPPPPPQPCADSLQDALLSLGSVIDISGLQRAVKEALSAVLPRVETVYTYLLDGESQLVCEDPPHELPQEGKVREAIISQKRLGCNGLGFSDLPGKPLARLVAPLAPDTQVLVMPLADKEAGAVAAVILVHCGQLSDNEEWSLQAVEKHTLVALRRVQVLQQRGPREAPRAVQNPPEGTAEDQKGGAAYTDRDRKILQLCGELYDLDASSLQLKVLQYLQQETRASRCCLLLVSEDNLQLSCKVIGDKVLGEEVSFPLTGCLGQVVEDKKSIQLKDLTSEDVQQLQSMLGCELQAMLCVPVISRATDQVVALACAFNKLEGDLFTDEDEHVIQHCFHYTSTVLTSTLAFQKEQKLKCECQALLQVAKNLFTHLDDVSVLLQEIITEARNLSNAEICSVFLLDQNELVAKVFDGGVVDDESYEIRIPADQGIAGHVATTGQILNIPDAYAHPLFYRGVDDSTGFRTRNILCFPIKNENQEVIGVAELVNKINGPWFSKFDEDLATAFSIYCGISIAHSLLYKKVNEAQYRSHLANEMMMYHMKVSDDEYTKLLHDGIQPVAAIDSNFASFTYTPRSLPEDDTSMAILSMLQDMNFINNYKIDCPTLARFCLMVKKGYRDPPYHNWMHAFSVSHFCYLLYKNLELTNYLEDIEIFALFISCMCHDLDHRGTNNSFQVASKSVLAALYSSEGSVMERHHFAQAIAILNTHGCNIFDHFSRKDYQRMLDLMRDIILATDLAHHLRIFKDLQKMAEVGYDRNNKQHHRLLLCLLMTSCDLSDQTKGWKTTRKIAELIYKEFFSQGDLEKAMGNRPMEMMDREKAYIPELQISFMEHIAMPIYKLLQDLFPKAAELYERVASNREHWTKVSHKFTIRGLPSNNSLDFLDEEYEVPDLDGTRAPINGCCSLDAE

High affinity 3',5'-cyclic-AMP phosphodiesterase 7A, sequence (Q13946 whole entry): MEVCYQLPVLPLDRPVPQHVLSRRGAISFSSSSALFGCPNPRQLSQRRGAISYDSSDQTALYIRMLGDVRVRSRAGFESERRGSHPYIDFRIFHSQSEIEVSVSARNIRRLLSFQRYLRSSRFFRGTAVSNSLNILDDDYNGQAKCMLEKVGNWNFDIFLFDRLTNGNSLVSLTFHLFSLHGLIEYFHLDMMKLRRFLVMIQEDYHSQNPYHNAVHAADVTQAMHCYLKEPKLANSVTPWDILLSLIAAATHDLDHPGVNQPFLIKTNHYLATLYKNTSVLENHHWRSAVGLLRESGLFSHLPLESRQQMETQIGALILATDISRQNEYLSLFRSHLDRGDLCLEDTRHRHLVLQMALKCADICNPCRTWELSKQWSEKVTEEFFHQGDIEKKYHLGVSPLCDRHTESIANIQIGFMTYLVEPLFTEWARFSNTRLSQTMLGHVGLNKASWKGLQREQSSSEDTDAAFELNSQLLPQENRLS
3',5'-cyclic-AMP phosphodiesterase 4D, sequence (Q08499 whole entry): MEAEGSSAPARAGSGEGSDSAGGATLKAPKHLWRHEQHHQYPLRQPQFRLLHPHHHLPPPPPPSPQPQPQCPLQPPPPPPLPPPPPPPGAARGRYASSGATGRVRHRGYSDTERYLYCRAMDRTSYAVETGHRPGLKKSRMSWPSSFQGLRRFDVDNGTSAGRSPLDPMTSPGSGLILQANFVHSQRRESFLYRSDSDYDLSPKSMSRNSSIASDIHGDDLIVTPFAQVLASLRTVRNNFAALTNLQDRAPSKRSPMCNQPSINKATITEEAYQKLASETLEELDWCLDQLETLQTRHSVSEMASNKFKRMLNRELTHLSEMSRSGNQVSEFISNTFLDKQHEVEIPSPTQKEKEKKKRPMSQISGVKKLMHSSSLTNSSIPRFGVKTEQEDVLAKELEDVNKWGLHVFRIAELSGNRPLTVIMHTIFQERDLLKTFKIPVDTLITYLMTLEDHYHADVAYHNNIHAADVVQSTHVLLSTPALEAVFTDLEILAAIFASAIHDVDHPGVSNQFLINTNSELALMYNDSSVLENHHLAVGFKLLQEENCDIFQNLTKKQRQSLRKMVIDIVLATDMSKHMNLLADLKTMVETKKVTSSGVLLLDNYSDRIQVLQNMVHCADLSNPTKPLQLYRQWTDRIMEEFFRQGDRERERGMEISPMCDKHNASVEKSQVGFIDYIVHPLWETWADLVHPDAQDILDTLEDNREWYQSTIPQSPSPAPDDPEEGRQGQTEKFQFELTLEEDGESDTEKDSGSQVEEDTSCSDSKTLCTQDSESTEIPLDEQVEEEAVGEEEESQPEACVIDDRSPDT
3',5'-cyclic-AMP phosphodiesterase 4B, sequence (Q07343 whole entry): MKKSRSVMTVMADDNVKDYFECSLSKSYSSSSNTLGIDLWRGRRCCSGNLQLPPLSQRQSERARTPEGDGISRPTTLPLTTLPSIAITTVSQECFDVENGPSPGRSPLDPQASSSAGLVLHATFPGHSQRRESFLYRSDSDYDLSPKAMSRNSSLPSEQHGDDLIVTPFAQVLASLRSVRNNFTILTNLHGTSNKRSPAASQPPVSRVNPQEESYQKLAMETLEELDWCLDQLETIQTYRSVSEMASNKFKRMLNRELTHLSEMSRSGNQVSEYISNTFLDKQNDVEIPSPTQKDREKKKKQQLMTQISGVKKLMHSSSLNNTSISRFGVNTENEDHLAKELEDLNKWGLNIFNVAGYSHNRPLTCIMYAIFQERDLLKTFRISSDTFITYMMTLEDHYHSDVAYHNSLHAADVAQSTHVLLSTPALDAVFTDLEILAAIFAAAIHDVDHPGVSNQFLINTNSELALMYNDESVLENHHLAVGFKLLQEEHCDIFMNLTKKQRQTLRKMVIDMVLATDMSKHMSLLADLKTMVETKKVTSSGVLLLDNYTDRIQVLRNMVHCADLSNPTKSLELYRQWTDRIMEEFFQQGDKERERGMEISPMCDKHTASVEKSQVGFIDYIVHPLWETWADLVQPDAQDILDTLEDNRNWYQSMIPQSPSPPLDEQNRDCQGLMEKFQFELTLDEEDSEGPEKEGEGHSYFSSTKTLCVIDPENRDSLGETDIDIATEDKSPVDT

| IC50 [1] | IC50 [2] | IC50 [3] | IC50 [4] | SMILES | also measured |
| --- | --- | --- | --- | --- | --- |
| 8 nM | 294 nM | 2790 nM | 1060 nM | COc1cc2cncc(Cc3nc4c([nH]3)c(=O)n(C)c(=O)n4CC(C)(C)C)c2cc1OC | Papp A→B [5]: 23.4 ×10⁻⁶ cm/s |
| 9 nM | 389 nM | 417 nM | 299 nM | COc1cc2cncc(Cc3nc4c([nH]3)c(=O)n(C)c(=O)n4CC(C)C)c2cc1OC | Papp A→B [5]: 31.8 ×10⁻⁶ cm/s |
| 462 nM | – | – | – | COc1cc2cncc(Cc3nc4c([nH]3)c(=O)n(CC(C)C)c(=O)n4CC(C)C)c2cc1OC | – |
| 28 nM | 1130 nM | – | – | COc1cc2cncc(Cc3nc4c([nH]3)c(=O)n(C)c(=O)n4CC3CCCCC3)c2cc1OC | – |
| 30 nM | 333 nM | – | – | C=C(C)Cn1c(=O)n(C)c(=O)c2[nH]c(Cc3cncc4cc(OC)c(OC)cc34)nc21 | – |
| 20 nM | 823 nM | 1320 nM | 1640 nM | COc1cc2cncc(Cc3nc4c([nH]3)c(=O)n(C)c(=O)n4CC3CC3)c2cc1OC | – |
| 6 nM | 363 nM | 670 nM | 2710 nM | COc1cc2cncc(Cc3nc4c([nH]3)c(=O)n(C)c(=O)n4CC(C)CO)c2cc1OC (racemic) | – |

The remaining lines, values behind:

| SMILES | IC50 [1] | IC50 [2] | IC50 [3] | IC50 [4] | also measured |
| --- | --- | --- | --- | --- | --- |
| COc1cc2cncc(Cc3nc4c([nH]3)c(=O)n(C)c(=O)n4Cc3ccc(NS(=O)(=O)C(C)C)cc3)c2cc1OC | 5 nM | 399 nM | 3440 nM | 3130 nM | – |
| COc1cc2c(Cc3nc4c([nH]3)c(=O)n(C)c(=O)n4CC(C)C)cnc(C)c2cc1OC | 2 nM | 226 nM | 72 nM | 42 nM | Papp A→B [5]: 0.9 ×10⁻⁶ cm/s |
| COc1ccc(Cn2c(=O)n(C)c(=O)c3[nH]c(Cc4cncc5cc(OC)c(OC)cc45)nc32)cc1OC | 33 nM | 1820 nM | 3910 nM | – | – |
| COc1cc2cnc(C)c(Cc3nc4c([nH]3)c(=O)n(C)c(=O)n4CC(C)C)c2cc1OC | 26 nM | 525 nM | – | – | – |
| CC(C)Cn1c(=O)n(C)c(=O)c2[nH]c(Cc3cncc4ccccc34)nc21 | 34 nM | 857 nM | 7290 nM | 1850 nM | – |
| COc1ccc2c(Cc3nc4c([nH]3)c(=O)n(C)c(=O)n4CC(C)C)cncc2c1 | 51 nM | 247 nM | – | – | – |
| COc1ccc2cncc(Cc3nc4c([nH]3)c(=O)n(C)c(=O)n4CC(C)C)c2c1 [listing 1 of 2 here] | – | 180 nM | 2850 nM | 2220 nM | bioavailability [6]: 103%; Ki [7]: 2300 nM; Ki [8]: 2800 nM; Papp A→B [5]: 13.8 ×10⁻⁶ cm/s; clearance [9]: 162 µL/min/mg; clearance [10]: 4 µL/min/mg; clearance [11]: 6 µL/min/mg; half-life [12]: 21 min; clearance [13]: 118 mL/min/kg; Vd [14]: 2.9 L/kg; bioavailability [15]: 1%; half-life [16]: 63.4 min; clearance [17]: 28.7 mL/min/kg; Vd [18]: 2.1 L/kg |
| COc1cc2cncc(C(C)c3nc4c([nH]3)c(=O)n(C)c(=O)n4CC(C)C)c2cc1OC (stereo unspecified) | 94 nM | – | – | – | – |
| CC(C)Cn1c(=O)n(C)c(=O)c2[nH]c(CC3CC4CCC3C4)nc21 (stereo unspecified) | 25 nM | 65 nM | – | – | – |
| COc1cc2cncc(Cc3nc4c(c(=O)n(C)c(=O)n4CC(C)C)n3C)c2cc1OC | 553 nM | – | – | – | – |
| COc1cc2cncc(Cc3nc4c([nH]3)c(=O)n(C)c(=O)n4Cc3ccc(NC(C)=O)cc3)c2cc1OC | 42 nM | 471 nM | – | – | – |
| CC(C)Cn1c(=O)n(C)c(=O)c2[nH]c(Cc3cncc4cc5c(cc34)OCO5)nc21 | 10000 nM | – | – | – | – |
| COc1ccc2cncc(Cc3nc4c([nH]3)c(=O)n(C)c(=O)n4CC(C)C)c2c1 [listing 2 of 2 here] | – | – | – | – | IC50 [19]: > 10000 nM; IC50 [20]: > 10000 nM; IC50 [21]: > 10000 nM; IC50 [22]: 4600 nM |

Reference: ChEMBL document CHEMBL1139183, “Potent and selective xanthine-based inhibitors of phosphodiesterase 5” (Bioorg Med Chem Lett, 2007)
